Data: ChEMBL document CHEMBL2390828, “Synthesis and biological characterization of spiro[2H-(1,3)-benzoxazine-2,4'-piperidine] based histone deacetylase inhibitors” (Eur J Med Chem, 2013)

Experiments:
HCT-116 = assay: Cytotoxicity against human HCT116 cells; type: functional, cell-based
K562 = assay: Cytotoxicity against human K562 cells; type: functional, cell-based
Histone deacetylase = assay: Inhibition of HDAC in human Hela cell nuclear extract after 15 mins; type: protein assay
A549 = assay: Cytotoxicity against human A549 cells; type: functional, cell-based
[1] = Metabolic stability in human liver microsomes after 30 mins by LC-MS/MS analysis; type: ADME, Microsome; details: read-out: Stability
How it was run: (§1)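 Compounds were incubated with mouse or human liver microsomal preparation for 30 min at 37 °C. The reaction was stopped with CH3CN. Unmetabolized compound was quantified by LC-MS/MS in MRM mode and reported as percent remaining. Replicates n ≥ 2, mean values given.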

[2] = Metabolic stability in mouse liver microsomes after 30 mins by LC-MS/MS analysis; type: ADME, Microsome; details: read-out: Stability; how it was run: as §1
[3] = Cmax in CD1 mouse at 15 mg/kg, po; details: CD1, mouse, in vivo
[4] = Clearance in CD1 mouse at 5 mg/kg, iv and 15 mg/kg, po; type: ADME, organism-based; details: in vivo
How it was run: (§2)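 CD-1 mice got single doses of 5 mg/kg iv or 15 mg/kg orally. The iv vehicle was water with 3% DMSO and 9.7% encapsin. The oral vehicle was water with 5% DMSO and 9.5% encapsin. Plasma PK parameters were calculated, including AUC0–∞, clearance, half-life, Vss, cmax and oral bioavailability.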

Histone deacetylase 3 = Histone deacetylase 3 (Homo sapiens, UniProt O15379); assay: Inhibition of HDAC3 (unknown origin)
[5] = Oral bioavailability in CD1 mouse at 15 mg/kg; details: in vivo
[6] = Cmax in CD1 mouse at 5 mg/kg, iv; type: ADME, organism-based; parameters: dose 5 mg/kg, route intravenous; details: in vivo; how it was run: as §2
[7] = AUC (0 to infinity) in CD1 mouse at 5 mg/kg, iv; type: ADME, organism-based; parameters: time infinity, dose 5 mg/kg, route intravenous; details: plasma; how it was run: as §2
Histone deacetylase 2 = Histone deacetylase 2 (Homo sapiens, UniProt Q92769); assay: Inhibition of HDAC2 (unknown origin)
[8] = Volume of distribution at steady state in CD1 mouse at 5 mg/kg, iv and 15 mg/kg, po; type: ADME, organism-based; details: in vivo, read-out: Vdss; how it was run: as §2
[9] = biological target: T1, Protein deacetylase HDAC6 (Homo sapiens, UniProt Q9UBN7); assay: Inhibition of HDAC6 (unknown origin)
T1 sequence (Q9UBN7 whole entry): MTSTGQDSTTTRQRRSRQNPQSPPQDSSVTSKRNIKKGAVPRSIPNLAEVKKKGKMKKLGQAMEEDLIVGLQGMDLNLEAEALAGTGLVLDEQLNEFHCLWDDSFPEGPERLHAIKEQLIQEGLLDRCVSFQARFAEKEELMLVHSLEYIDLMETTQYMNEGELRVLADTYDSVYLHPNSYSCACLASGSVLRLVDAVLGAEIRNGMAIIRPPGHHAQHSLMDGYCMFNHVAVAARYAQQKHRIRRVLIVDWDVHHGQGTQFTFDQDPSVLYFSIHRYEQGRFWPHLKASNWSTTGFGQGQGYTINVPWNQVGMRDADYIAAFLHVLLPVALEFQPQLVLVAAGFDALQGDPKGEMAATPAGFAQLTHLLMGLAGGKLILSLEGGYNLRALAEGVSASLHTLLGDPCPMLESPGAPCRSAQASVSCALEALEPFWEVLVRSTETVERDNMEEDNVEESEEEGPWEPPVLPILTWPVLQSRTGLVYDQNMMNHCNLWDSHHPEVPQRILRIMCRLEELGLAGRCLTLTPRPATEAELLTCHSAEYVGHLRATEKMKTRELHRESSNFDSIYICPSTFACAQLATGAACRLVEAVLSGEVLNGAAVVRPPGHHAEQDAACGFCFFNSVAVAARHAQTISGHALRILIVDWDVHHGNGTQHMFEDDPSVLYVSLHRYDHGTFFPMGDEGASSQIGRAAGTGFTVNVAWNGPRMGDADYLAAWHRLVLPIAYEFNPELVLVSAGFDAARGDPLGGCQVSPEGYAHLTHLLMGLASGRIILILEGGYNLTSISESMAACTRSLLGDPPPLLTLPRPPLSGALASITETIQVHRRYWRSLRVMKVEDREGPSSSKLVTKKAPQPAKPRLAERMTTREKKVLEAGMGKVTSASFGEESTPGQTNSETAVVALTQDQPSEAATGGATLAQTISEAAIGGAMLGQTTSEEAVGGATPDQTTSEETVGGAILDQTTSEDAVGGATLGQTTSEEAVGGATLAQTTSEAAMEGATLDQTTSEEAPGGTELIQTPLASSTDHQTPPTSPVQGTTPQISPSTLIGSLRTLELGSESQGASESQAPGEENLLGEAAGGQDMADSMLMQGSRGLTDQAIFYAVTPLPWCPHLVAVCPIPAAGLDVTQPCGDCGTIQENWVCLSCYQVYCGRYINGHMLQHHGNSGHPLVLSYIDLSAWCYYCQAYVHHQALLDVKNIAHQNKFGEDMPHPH

[10] = AUC (0 to infinity) in CD1 mouse at 15 mg/kg, po; type: ADME, organism-based; parameters: time infinity, dose 15 mg/kg, route oral; details: plasma; how it was run: as §2
[11] = Tmax in CD1 mouse at 5 mg/kg, iv and 15 mg/kg, po; type: ADME, organism-based; details: in vivo; how it was run: as §2

Chain of Histone deacetylase 3 (O15379 whole entry): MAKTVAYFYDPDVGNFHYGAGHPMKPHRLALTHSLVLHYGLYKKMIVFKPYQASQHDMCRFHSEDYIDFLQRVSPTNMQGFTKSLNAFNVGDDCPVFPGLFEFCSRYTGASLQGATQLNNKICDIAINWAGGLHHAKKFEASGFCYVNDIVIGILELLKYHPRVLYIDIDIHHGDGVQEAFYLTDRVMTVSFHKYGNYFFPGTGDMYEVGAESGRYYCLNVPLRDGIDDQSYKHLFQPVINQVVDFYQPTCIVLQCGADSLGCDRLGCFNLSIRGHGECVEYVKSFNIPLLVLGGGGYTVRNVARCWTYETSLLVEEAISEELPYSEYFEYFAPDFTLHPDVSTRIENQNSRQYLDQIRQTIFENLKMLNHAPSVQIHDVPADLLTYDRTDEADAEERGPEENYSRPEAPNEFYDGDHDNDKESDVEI
Chain of Histone deacetylase 2 (Q92769 whole entry): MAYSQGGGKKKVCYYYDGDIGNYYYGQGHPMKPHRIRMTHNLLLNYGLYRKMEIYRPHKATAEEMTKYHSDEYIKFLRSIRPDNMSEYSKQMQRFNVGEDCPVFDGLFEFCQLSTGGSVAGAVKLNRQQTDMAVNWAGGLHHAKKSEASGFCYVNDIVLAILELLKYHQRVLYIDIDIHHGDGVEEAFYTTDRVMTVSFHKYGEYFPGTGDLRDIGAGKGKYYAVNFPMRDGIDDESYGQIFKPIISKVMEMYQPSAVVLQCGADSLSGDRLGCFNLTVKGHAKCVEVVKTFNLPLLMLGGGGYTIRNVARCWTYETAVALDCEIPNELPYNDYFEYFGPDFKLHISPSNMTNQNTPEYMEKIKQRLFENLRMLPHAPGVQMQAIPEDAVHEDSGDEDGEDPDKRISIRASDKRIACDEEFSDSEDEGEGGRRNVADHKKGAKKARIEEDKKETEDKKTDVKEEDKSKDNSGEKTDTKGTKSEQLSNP

Row | IC50 (Histone deacetylase) [nM] | SMILES | IC50 (HCT-116) [nM] | IC50 (K562) [nM] | IC50 (A549) [nM] | other results
1 | 78 | O=C(/C=C/c1ccc2c(c1)C(=O)NC1(CCNCC1)O2)NO | 6860 | 8930 | 4810 | –
2 | 645 | O=C(/C=C/c1ccc2c(c1)C(=O)N(Cc1ccccc1)C1(CCN(CCc3ccccc3)CC1)O2)NO | 1670 | 1250 | 1510 | –
3 | 137 | CN1C(=O)c2cc(/C=C/C(=O)NO)ccc2OC12CCN(Cc1ccc(F)cc1)CC2 | 848 | 734 | 2100 | remaining at 0.5 h [1]: 60%; remaining at 0.5 h [2]: 39%
4 | 113 | O=C(/C=C/c1ccc2c(c1)C(=O)CC1(CCN(CCc3ccccc3)CC1)O2)NO | 201 | 180 | 551 | Cmax [3]: 2.49 µM; clearance [4]: 79.8 mL/min/kg; IC50 (Histone deacetylase 3): 130 nM; bioavailability [5]: 51.1%; Cmax [6]: 6.34 µM; AUC(0-inf) [7]: 1040 ng·h/mL; IC50 (Histone deacetylase 2): 190 nM; Vd [8]: 8.6 L/kg; IC50 [9]: 160 nM; AUC(0-inf) [10]: 1600 ng·h/mL; Tmax [11]: 15 min
5 | 59 | O=C(/C=C/c1ccc2c(c1)C(=O)N(Cc1ccccc1)C1(CCNCC1)O2)NO | 857 | 1520 | 3190 | –
6 | 667 | O=C(/C=C/c1ccc2c(c1)C(=O)N(Cc1ccccc1)C1(CCN(Cc3ccc(F)cc3)CC1)O2)NO | 2030 | 1570 | 3040 | –
7 | 258 | CN1C(=O)c2cc(/C=C/C(=O)NO)ccc2OC12CCN(CCc1ccccc1)CC2 | 1060 | 795 | 2550 | –
8 | 174 | CN1CCC2(CC1)Oc1ccc(/C=C/C(=O)NO)cc1C(=O)N2Cc1ccccc1 | 326 | 360 | 912 | remaining at 0.5 h [1]: 53%; remaining at 0.5 h [2]: 19%
